We go through 21 molecules from ChEMBL document CHEMBL2424530, “Synthesis, biological evaluation and molecular docking studies of pyrazole derivatives coupling with a thiourea moiety as novel CDKs inhibitors” (Eur J Med Chem, 2013).

The nature of experiment [1]: Cytotoxicity against human H460 cells assessed as growth inhibition after 24 to 48 hrs by CCK8 assay. Type of experiment: functional, cell-based. The note with it: NCI-H460. An outline of the steps:
(§1)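 CCK8 proliferation assay: 1-5 × 10³ cells per well grew for 12 h, then were exposed to increasing compound concentrations in 10% FBS for 24 or 48 h. CCK8 dye was added for 1-2 h and plates were read on a multilabel counter. Percent inhibition or IC₅₀ was calculated against DMSO-treated control wells.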
A general note: Tetrazolium assays rely on reduction of a dye to a coloured formazan, in cell work by metabolically active cells.

Experiment [2] deals with Cyclin-dependent kinase 1 (Homo sapiens, UniProt P06493). Description: Inhibition of CDK1 (unknown origin) using histone H1 as substrate after 10 mins in presence of [gamma-32P]-ATP. An outline of the steps: (§2)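 Radiometric kinase reaction in 50 mM Tris-HCl with ATP plus γ-³²P ATP, 10 mM MgCl₂, 5 mM DTT and histone H1 substrate. It ran 10 min with inhibitor and was stopped with 30% phosphoric acid. Mixtures were spotted on P81 paper and washed five times with 10 mM Tris-HCl (pH 8.0)/0.1 M NaCl. Spot radioactivity was imaged, and IC₅₀ was the concentration giving 50% inhibition.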
Cyclin-dependent kinase 1, sequence (P06493 whole entry): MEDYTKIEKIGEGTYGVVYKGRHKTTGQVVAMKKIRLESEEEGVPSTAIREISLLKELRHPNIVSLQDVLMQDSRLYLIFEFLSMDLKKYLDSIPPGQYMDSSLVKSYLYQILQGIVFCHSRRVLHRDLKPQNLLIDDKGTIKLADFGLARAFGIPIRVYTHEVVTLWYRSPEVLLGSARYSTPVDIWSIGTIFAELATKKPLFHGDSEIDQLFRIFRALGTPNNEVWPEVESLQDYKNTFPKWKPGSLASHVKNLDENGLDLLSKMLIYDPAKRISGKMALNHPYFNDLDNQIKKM

The target of experiment [3] is Vascular endothelial growth factor receptor 2 (Homo sapiens, UniProt P35968). The experiment is described as follows: Inhibition of human VEGFR2 tyrosine kinase domain (Asp807 to Val1356) using poly-(Glu4-Tyr) as substrate incubated for 15 mins prior to ATP addition measured after 40 mins by DELFIA.
Vascular endothelial growth factor receptor 2, sequence (P35968 whole entry, the tested form may be a part): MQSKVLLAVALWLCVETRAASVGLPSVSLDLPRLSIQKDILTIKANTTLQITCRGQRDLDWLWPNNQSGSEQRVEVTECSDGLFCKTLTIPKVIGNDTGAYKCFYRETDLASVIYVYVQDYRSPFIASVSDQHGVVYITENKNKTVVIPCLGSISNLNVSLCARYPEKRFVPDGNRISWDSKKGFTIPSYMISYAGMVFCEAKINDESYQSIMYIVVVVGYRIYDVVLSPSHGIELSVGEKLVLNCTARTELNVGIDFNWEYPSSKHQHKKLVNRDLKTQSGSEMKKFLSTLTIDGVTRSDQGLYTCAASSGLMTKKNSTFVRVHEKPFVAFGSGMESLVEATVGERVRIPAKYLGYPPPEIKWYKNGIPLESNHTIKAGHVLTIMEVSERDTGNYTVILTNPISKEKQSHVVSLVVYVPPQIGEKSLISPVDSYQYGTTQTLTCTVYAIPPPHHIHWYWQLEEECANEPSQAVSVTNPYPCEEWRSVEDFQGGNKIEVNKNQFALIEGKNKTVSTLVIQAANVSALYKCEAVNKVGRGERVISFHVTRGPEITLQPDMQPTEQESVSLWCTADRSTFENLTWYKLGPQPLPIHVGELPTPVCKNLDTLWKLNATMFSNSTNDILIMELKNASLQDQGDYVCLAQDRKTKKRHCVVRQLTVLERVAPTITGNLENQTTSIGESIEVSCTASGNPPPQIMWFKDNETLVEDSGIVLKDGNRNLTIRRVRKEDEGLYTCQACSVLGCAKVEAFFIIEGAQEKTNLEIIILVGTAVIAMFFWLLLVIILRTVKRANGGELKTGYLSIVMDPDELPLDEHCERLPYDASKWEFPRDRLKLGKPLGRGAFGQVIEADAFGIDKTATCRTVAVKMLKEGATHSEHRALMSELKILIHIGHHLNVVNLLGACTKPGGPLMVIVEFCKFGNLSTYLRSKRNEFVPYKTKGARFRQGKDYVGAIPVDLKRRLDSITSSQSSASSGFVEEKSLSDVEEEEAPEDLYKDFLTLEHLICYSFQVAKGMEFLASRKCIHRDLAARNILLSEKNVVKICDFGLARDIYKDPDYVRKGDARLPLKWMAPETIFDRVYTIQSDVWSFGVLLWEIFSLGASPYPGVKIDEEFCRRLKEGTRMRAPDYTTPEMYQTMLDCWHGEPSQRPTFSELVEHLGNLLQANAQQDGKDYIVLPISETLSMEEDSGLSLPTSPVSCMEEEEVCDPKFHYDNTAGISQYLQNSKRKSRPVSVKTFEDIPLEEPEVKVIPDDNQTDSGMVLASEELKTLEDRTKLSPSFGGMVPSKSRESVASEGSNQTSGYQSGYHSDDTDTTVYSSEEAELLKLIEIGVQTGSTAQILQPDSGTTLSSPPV
The target in experiment [4] is Cyclin-dependent kinase 4 (Homo sapiens, UniProt P11802). Description: Inhibition of CDK4 (unknown origin) using histone H1 as substrate after 10 mins in presence of [gamma-32P]-ATP. An outline of the steps: as §2
Cyclin-dependent kinase 4, sequence (P11802 whole entry): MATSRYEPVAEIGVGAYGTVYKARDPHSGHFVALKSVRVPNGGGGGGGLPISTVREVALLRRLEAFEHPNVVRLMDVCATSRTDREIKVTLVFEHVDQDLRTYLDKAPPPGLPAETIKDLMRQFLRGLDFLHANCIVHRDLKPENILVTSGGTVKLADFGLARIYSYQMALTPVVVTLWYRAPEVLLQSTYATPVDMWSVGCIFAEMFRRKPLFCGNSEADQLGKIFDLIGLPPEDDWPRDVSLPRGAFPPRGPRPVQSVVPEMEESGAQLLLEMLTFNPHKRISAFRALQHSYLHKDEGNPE
Experiment [5] deals with Cyclin-dependent kinase 7 (Homo sapiens, UniProt P50613). Description: Inhibition of CDK7 (unknown origin) using histone H1 as substrate after 10 mins in presence of [gamma-32P]-ATP. An outline of the steps: as §2
Cyclin-dependent kinase 7, sequence (P50613 whole entry): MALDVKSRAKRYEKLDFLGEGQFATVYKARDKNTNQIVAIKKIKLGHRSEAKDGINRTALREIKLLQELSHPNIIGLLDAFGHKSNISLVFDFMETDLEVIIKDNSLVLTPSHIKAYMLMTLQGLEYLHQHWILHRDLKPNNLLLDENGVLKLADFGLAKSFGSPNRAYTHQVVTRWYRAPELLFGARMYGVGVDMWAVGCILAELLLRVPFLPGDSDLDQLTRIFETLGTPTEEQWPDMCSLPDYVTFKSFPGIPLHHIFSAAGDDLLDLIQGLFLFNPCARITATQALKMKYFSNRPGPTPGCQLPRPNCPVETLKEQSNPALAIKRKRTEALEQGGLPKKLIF
Experiment [6] deals with Cyclin-dependent kinase 5 (Homo sapiens, UniProt Q00535). The experiment is described as follows: Inhibition of CDK5 (unknown origin) using histone H1 as substrate after 10 mins in presence of [gamma-32P]-ATP. An outline of the steps: as §2
Cyclin-dependent kinase 5, sequence (Q00535 whole entry): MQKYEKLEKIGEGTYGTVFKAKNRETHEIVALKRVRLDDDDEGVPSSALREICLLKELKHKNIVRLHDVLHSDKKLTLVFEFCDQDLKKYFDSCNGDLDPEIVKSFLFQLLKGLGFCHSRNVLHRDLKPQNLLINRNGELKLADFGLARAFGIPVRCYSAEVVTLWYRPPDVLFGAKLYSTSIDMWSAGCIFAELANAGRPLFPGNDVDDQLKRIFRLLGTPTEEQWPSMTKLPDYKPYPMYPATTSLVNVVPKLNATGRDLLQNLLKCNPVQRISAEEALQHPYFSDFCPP
In experiment [7] the test system is A549. Description: Cytotoxicity against human A549 cells assessed as growth inhibition after 24 to 48 hrs by CCK8 assay. Format: functional, cell-based. An outline of the steps:
as §1

Experiment [8] has as its target Cyclin-dependent kinase 2 (Homo sapiens, UniProt P24941). Description: Inhibition of human N-terminal hexahistidine-tagged CDK2 expressed in baculovirus infected Sf21 cells using histone H1 as substrate after 10 mins in presence of [gamma-32P]-ATP.
In experiment [9] the test system is MCF7. Description: Cytotoxicity against human MCF7 cells assessed as growth inhibition after 24 to 48 hrs by CCK8 assay. Format: functional, cell-based. An outline of the steps: as §1
Experiment [10] addresses Epidermal growth factor receptor (Homo sapiens, UniProt P00533). The experiment is described as follows: Inhibition of human C-terminal EGFR tyrosine kinase domain.
For experiment [11], the target named is Cyclin-dependent kinase 6 (Homo sapiens, UniProt Q00534). The experiment is described as follows: Inhibition of CDK6 (unknown origin) using histone H1 as substrate after 10 mins in presence of [gamma-32P]-ATP. An outline of the steps: as §2
Cyclin-dependent kinase 6, sequence (Q00534 whole entry): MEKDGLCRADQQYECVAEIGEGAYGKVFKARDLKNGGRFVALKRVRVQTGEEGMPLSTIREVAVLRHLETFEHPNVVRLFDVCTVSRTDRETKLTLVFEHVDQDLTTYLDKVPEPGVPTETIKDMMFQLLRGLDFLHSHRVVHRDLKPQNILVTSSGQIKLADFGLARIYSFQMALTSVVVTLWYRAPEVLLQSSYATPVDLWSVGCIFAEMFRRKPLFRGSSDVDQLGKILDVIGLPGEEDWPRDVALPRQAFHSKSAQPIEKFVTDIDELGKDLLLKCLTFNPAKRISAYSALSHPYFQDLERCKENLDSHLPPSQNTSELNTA
Experiment [12] relates to A549. Description: Cell cycle arrest in human A549 cells assessed as accumulation at G2/M phase at 1 uM after 36 hrs by propidium iodide staining-based FACS flow cytometric analysis (reference value: 2.09%). Type of experiment: functional.
In experiment [13] the test system is A549. Description: Cell cycle arrest in human A549 cells assessed as accumulation at G0/G1 phase at 1 uM after 36 hrs by propidium iodide staining-based FACS flow cytometric analysis (reference value: 57.07%). Type of experiment: functional. A general note: A flow cytometer gives signals particle by particle.
Experiment [14] concerns A549. Description: Cell cycle arrest in human A549 cells assessed as accumulation at subG0 phase at 2 uM after 36 hrs by propidium iodide staining-based FACS flow cytometric analysis relative to control. Format: functional.
Experiment [15] deals with A549. The experiment is described as follows: Cell cycle arrest in human A549 cells assessed as accumulation at subG0 phase at 1 uM after 36 hrs by propidium iodide staining-based FACS flow cytometric analysis relative to control. Format: functional.
Experiment [16] deals with A549. Description: Cell cycle arrest in human A549 cells assessed as accumulation at G0/G1 phase after 36 hrs by propidium iodide staining-based FACS flow cytometric analysis. Format: functional.
Experiment [17] has as its system A549. Description: Cell cycle arrest in human A549 cells assessed as accumulation at G2/M phase at 0.5 uM after 36 hrs by propidium iodide staining-based FACS flow cytometric analysis (reference value: 2.09%). Format: functional.
Experiment [18] deals with A549. Description: Cell cycle arrest in human A549 cells assessed as accumulation at G2/M phase at 2 uM after 36 hrs by propidium iodide staining-based FACS flow cytometric analysis (reference value: 2.09%). Type of experiment: functional.
In experiment [19] the test system is A549. Description: Cell cycle arrest in human A549 cells assessed as accumulation at G0/G1 phase at 0.5 uM after 36 hrs by propidium iodide staining-based FACS flow cytometric analysis (reference value: 57.07%). Type of experiment: functional.
The subject of experiment [20] is A549. Description: Cell cycle arrest in human A549 cells assessed as accumulation at S phase at 0.5 uM after 36 hrs by propidium iodide staining-based FACS flow cytometric analysis (reference value: 40.84%). Type of experiment: functional.
The test system of experiment [21] is A549. Description: Cell cycle arrest in human A549 cells assessed as accumulation at S phase at 2 uM after 36 hrs by propidium iodide staining-based FACS flow cytometric analysis (reference value: 40.84%). Format: functional.
In experiment [22] the test system is A549. Description: Cell cycle arrest in human A549 cells assessed as accumulation at G0/G1 phase at 2 uM after 36 hrs by propidium iodide staining-based FACS flow cytometric analysis (reference value: 57.07%). Type of experiment: functional.
The test system of experiment [23] is A549. The experiment is described as follows: Cell cycle arrest in human A549 cells assessed as accumulation at subG0 phase at 0.5 uM after 36 hrs by propidium iodide staining-based FACS flow cytometric analysis relative to control. Type of experiment: functional.
Experiment [24] deals with A549. Description: Cell cycle arrest in human A549 cells assessed as accumulation at S phase at 1 uM after 36 hrs by propidium iodide staining-based FACS flow cytometric analysis (reference value: 40.84%). Format: functional.

Epidermal growth factor receptor, sequence (P00533 whole entry, the tested form may be a part): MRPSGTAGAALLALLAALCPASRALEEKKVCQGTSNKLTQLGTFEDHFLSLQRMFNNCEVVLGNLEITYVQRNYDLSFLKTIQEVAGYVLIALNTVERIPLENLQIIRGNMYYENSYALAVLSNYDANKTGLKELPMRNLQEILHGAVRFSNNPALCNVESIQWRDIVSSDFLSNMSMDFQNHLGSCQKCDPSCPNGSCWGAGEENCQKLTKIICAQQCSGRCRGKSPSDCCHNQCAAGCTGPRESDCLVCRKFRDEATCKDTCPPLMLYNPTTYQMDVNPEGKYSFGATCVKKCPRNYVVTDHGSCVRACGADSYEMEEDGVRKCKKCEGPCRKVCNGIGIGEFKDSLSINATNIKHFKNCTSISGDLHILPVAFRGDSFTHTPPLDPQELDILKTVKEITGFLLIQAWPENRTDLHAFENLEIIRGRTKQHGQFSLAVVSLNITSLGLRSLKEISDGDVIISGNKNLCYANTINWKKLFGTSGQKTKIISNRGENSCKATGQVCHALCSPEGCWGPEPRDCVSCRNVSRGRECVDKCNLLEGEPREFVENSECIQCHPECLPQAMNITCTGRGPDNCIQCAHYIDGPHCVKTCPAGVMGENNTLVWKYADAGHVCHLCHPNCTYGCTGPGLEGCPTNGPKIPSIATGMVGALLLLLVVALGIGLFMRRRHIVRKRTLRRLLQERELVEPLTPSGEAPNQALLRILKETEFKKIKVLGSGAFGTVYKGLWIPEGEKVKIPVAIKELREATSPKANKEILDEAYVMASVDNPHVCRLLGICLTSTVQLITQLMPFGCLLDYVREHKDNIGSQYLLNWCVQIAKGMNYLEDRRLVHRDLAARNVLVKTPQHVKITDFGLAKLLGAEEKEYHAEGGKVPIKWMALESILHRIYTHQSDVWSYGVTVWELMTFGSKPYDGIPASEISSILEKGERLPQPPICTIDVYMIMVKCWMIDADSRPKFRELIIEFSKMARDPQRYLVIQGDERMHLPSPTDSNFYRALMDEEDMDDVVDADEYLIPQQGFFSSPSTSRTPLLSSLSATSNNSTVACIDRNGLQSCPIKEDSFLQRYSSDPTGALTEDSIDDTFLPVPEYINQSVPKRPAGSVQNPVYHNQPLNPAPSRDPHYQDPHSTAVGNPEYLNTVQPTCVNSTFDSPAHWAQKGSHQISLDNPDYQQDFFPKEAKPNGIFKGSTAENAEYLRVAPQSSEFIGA

The term IC50 denotes the concentration that inhibits the measured activity by half. As for `COc1ccc(NC(=S)NC(=O)c2cn(-c3ccccc3)nc2-c2ccc(C)cc2)cc1`, the IC50 is 3.24 µM in [1]; 584 nM in experiment [2]; greater than 5 µM in [3]; 40 nM in [4]; 1790 nM in experiment [5]; 1420 nM in [6]. For the same molecule, the 50% inhibitory concentration (IC50) was 2390 nM in experiment [7]; 47 nM in experiment [8]; 5.12 µM in experiment [9]; greater than 5 µM in experiment [10]; 43 nM in experiment [11].

In the case of `COc1ccc(NC(=S)NC(=O)c2cn(-c3ccccc3)nc2-c2ccc(OC)cc2)cc1`, the IC50 in [1] is 2.57 µM; in [2], 522 nM; in experiment [3] it was greater than 5 µM; in experiment [4] it was 35 nM; in [5], 1420 nM; in experiment [6] it was 1090 nM. In addition, the IC50 in [7] was 750 nM; in experiment [8], 25 nM; in experiment [9] it was 4.21 µM; in experiment [10], greater than 5 µM; in experiment [11], 29 nM. Also, the Activity in [12] was 2.99%; in experiment [13], 62.53%; in experiment [14], 0%; in experiment [15], 0%; in experiment [16], “Dose-dependent effect”; in [17], 8.04%. In addition, the Activity in experiment [18] is 7.52%; in experiment [19], 59.49%; in experiment [20], 32.47%; in [21], 28.48%; in experiment [22] it was 64%; in experiment [23], 0%. In addition, the Activity in [24] is on record as 34.48%.

Regarding `O=C(NC(=S)Nc1ccc(Cl)cc1)c1cn(-c2ccccc2)nc1-c1ccc(F)cc1`, the IC50 in experiment [1] was 3.09 µM; in experiment [7], 2990 nM; in [8], 44 nM; in experiment [9], 5.47 µM.

Take `Cn1cnc2c(NCc3ccccc3)nc(NCCO)nc21` [OLOMOUCINE]: the IC50 was determined as 132 µM in [1], 130000 nM in [7] and 142 µM in experiment [9].

For the molecule `COc1ccc(NC(=S)NC(=O)c2cn(-c3ccccc3)nc2-c2ccccc2)cc1`, the IC50 is 3.54 µM in experiment [1]; 610 nM in [2]; greater than 5 µM in experiment [3]; 42 nM in experiment [4]; 1880 nM in [5]; 1500 nM in experiment [6]. The IC50 in [7] was 2500 nM; in [8], 56 nM; in experiment [9] it was 5.46 µM; in experiment [10] it was greater than 5 µM; in experiment [11], 50 nM.

With `Cc1ccc(NC(=S)NC(=O)c2cn(-c3ccccc3)nc2-c2ccc(Cl)cc2)cc1`, the IC50 turned out to be 3.12 µM in [1], 2690 nM in [7], 42 nM in experiment [8] and 5.98 µM in [9].

Turning to `COc1ccc(-c2nn(-c3ccccc3)cc2C(=O)NC(=S)Nc2ccc(F)cc2)cc1`, the IC50 in [1] turned out to be 3.05 µM; in [7], 1430 nM; in [8], 32 nM; in experiment [9], 4.99 µM.

Regarding `COc1ccc(NC(=S)NC(=O)c2cn(-c3ccccc3)nc2-c2ccc(Cl)cc2)cc1`, the IC50 in [1] was 3.01 µM; in experiment [2], 571 nM; in experiment [3] it was greater than 5 µM; in experiment [4] it was 40 nM; in experiment [5], 1650 nM; in experiment [6], 1360 nM. Moreover, the IC50 in experiment [7] was 2270 nM; in [8], 37 nM; in [9], 5.24 µM; in [10] it was greater than 5 µM; in [11] it was 42 nM.

In the case of `Cc1ccc(-c2nn(-c3ccccc3)cc2C(=O)NC(=S)Nc2ccc(Cl)cc2)cc1`, the IC50 stood at 3.65 µM in experiment [1], 3170 nM in [7], 63 nM in experiment [8] and 6.21 µM in experiment [9].

For the molecule `Cc1ccc(-c2nn(-c3ccccc3)cc2C(=O)NC(=S)Nc2ccc(F)cc2)cc1`, the IC50 in experiment [1] worked out at 3.98 µM; in [7], 3420 nM; in [8] it was 41 nM; in experiment [9] it was 6.42 µM.

In the case of `O=C(NC(=S)Nc1ccc(F)cc1)c1cn(-c2ccccc2)nc1-c1ccccc1`, the IC50 turned out to be 4.21 µM in experiment [1], 3500 nM in experiment [7], 75 nM in experiment [8] and 6.82 µM in experiment [9].

As to `O=C(NC(=S)Nc1ccc(Cl)cc1)c1cn(-c2ccccc2)nc1-c1ccccc1`, the IC50 in [1] came out at 4.02 µM; in experiment [7] it was 3200 nM; in experiment [8], 71 nM; in experiment [9], 6.23 µM.

Regarding `COc1ccc(-c2nn(-c3ccccc3)cc2C(=O)NC(=S)Nc2ccc(Cl)cc2)cc1`, the IC50 in [1] came out at 3.01 µM; in experiment [7], 1310 nM; in [8], 30 nM; in experiment [9] it was 4.76 µM.

`Cc1ccc(NC(=S)NC(=O)c2cn(-c3ccccc3)nc2-c2ccccc2)cc1`: the IC50 in experiment [1] turned out to be 3.96 µM; in [7], 2800 nM; in experiment [8], 69 nM; in experiment [9], 5.9 µM.

Turning to `COc1ccc(-c2nn(-c3ccccc3)cc2C(=O)NC(=S)Nc2ccc(C)cc2)cc1`, the IC50 in experiment [1] came out at 2.88 µM; in [7], 1250 nM; in [8], 29 nM; in [9], 4.63 µM.

Take `Cc1ccc(NC(=S)NC(=O)c2cn(-c3ccccc3)nc2-c2ccc(F)cc2)cc1`: the IC50 in experiment [1] amounted to 2.98 µM; in [7] it was 2080 nM; in [8] it was 43 nM; in experiment [9], 5.44 µM.

For the molecule `O=C(NC(=S)Nc1ccc(F)cc1)c1cn(-c2ccccc2)nc1-c1ccc(Cl)cc1`, the IC50 is 3.64 µM in experiment [1], 3980 nM in [7], 59 nM in [8] and 5.99 µM in [9].

In the case of `COc1ccc(NC(=S)NC(=O)c2cn(-c3ccccc3)nc2-c2ccc(F)cc2)cc1`, the IC50 in experiment [1] is 2.86 µM; in experiment [2] it was 569 nM; in experiment [3] it was greater than 5 µM; in experiment [4] it was 39 nM; in [5], 1640 nM; in [6], 1180 nM. Also, the IC50 in experiment [7] was 1980 nM; in experiment [8], 36 nM; in experiment [9], 4.89 µM; in [10] it was greater than 5 µM; in experiment [11] it was 33 nM.

Take `Cc1ccc(NC(=S)NC(=O)c2cn(-c3ccccc3)nc2-c2ccc(C)cc2)cc1`: the IC50 was determined as 3.76 µM in experiment [1], 2830 nM in [7], 52 nM in experiment [8] and 5.66 µM in experiment [9].

Take `O=C(NC(=S)Nc1ccc(Cl)cc1)c1cn(-c2ccccc2)nc1-c1ccc(Cl)cc1`: the IC50 in experiment [1] was 3.26 µM; in experiment [7], 3150 nM; in experiment [8] it was 58 nM; in experiment [9] it was 5.36 µM.

In the case of `O=C(NC(=S)Nc1ccc(F)cc1)c1cn(-c2ccccc2)nc1-c1ccc(F)cc1`, the IC50 turned out to be 3.24 µM in [1], 3540 nM in experiment [7], 49 nM in experiment [8] and 5.61 µM in [9].
